Compound activity as filed in PubChem BioAssay.
Diaph inh CS – counter-screen for diaphorase-based assays: diaphorase inhibitors and chemical oxidizers. diaphorase resazurin-to-resorufin fluorescence, NADH, 16 min; bacterial (C. kluyveri) enzyme, not human. inhibition, % at 20 µM. 0.69% of 190,000 active;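 active = primary screen inhibition at 20 µM above a set limit, cut at about 50% in these data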;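 also: plate controls were DMSO with full reaction for no effect and wells lacking NADH for full effect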
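System: Bacterial diaphorase enzyme (C. kluyveri) | Incubation: 16-min room-temperature incubation before reading | Benchmarks: No-NADH positive control and DMSO neutral control | Measured by: Resorufin fluorescence 544/590 nm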
ATG4B inhibitor – inhibitors of human ATG4B cysteine protease; Q9Y4P1; ATG4B cleavage of LC3-PLA2, NBD-HPC fluorescence, 1 h; inhibition, % at 8.33 µM; 0.51% of 340,000 active; AID 504462; in the data active = inhibition above about 40%
Target sequence (Q9Y4P1 whole entry, looked up): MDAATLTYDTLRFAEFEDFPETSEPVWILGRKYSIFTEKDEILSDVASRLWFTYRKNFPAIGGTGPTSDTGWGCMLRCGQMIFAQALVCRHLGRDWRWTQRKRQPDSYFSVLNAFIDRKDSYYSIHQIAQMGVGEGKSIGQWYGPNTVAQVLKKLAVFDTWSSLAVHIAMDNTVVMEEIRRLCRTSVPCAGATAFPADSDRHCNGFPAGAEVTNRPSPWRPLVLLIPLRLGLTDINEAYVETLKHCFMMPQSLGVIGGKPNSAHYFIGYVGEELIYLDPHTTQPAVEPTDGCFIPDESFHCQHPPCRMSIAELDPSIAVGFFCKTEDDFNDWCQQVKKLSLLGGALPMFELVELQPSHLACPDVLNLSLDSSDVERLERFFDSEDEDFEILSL
HKDC1 inhibitor – inhibitors of human hexokinase HKDC1. Q2TB90. inhibition, % at 20 µM. AID 493160. 0.16% of 340,000 active. recombinant HKDC1, G6PDH/diaphorase resazurin coupled fluorescence;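 active = inhibition above about 35% when tested at 20 µM, limit read from the data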;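 also: plate controls were DMSO wells with enzyme for no effect and DMSO wells lacking enzyme for full effect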
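Material: recombinant HKDC1 hexokinase; Amount: HKDC1 at 5 µg/mL; Medium: Tris pH 8.0 buffer with MgCl2, Tween-20, BSA, BME; Schedule: 90 min reaction incubation at room temperature, dark; Technique: coupled resazurin fluorescence, excitation 525 nm, emission 613 nm.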
Fh CTSL1 inh – counter-screen for PFM18AAP inhibitors: inhibitors of F. hepatica cathepsin L1; recombinant F. hepatica cathepsin L1, Z-Leu-Arg-MCA fluorescence; inhibition, % at 5.96 µM; 0.49% of 300,000 active;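 active = inhibition above the mean of all tested compounds plus 3 SD, set per screening campaign, cut at about 17% in these data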;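 also: 0% = plate median of test compound wells and 100% = 1 µM Z-Phe-Ala-diazomethylketone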
Diaph act CS – counter-screen for diaphorase-based assays: diaphorase activators and chemical reducers | Diaphorase/resazurin coupled assay, resorufin fluorescence, 16 min; active compounds read high; 1 = vehicle wells, 0 = NADH-free wells | activation factor at 20 µM | 0.005% of 190,000 active;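 active = diaphorase activity raised at least twofold by the compound at 20 µM; inactive = activation factor below 2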
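Material: Purified diaphorase enzyme from Clostridium kluyveri | Buffer or medium: 50 mM HEPES pH 7.4 with 4.542 mM MgCl2, 0.005% Tween 20 | Times: 16 min enzyme reaction, ambient temperature | Signal: Red resorufin fluorescence at 544/590 nm excitation/emission | Measure: Increased resorufin signal from activators or reducing compounds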
HKDC1 act conf – confirmation of human HKDC1 activators; shares compounds with HKDC1 inhibitor; recombinant HKDC1, G6PDH/diaphorase resazurin fluorescence; active compounds read low; inhibition, % at 20 µM; 14% of 740 active;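 active = inhibition at or below a set negative limit, negative inhibition meaning the enzyme was activated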
Active calls of the source: *; x = no result shown. Shown are actives, neighbours in structure and some others; about 1.4% of the full set was active somewhere.

SMILES	Diaph inh CS	ATG4B inhibitor	HKDC1 inhibitor	Fh CTSL1 inh	Diaph act CS	HKDC1 act conf
O=C1SCCc2c1n(Cc1ccccc1)c1ccccc21	15.6	0.6	-5.8	2.0	0.8	x
COc1ccc(C(=O)/C=C/Sc2nc3ccccc3o2)cc1	x	-19.7	37.9*	4.1	x	4.0
Cc1nn(-c2ccccc2)c(Cl)c1CN(C(=O)CCl)c1ccc(Cl)cc1	18.3	5.8	38.2*	1.7	0.8	13.0
C=CCNC1=C(Cl)C(=O)c2ccccc2C1=O	3.9	-2.1	7.5	12.6	1	x
CCOc1cccc(N)c1	x	-1.7	6.7	x	x	x
Cc1ccc(S(=O)(=O)N(C)C)cc1NC(=O)Nc1ccccc1	x	-3.3	0.9	4.0	x	x
CCN(CC)S(=O)(=O)c1cccc(-c2n[nH]c(=S)n2/N=C/c2ccc(Br)cc2)c1	8.8	-4.3	-2.1	0.7	0.9	x
COc1ccc(CC(=O)Nc2nc(-c3cccc([N+](=O)[O-])c3)cs2)cc1	12.7	-6.0	6.2	2.0	0.9	x
C[C@H](CO)N1C[C@H](C)[C@@H](CN(C)C(=O)Nc2ccc3c(c2)OCO3)Oc2ccc(NC(=O)Cn3cnnn3)cc2C1=O	x	-3.8	3.7	x	x	x
COc1ccc(OC)c2[nH]c(=O)c(CCNC(=O)c3cc4ccccc4o3)cc12	58.5*	-3.6	38.5*	-3.4	0.4	59.6
COP(=O)(OC)c1ccc(NCc2cc(O)ccc2O)cc1	x	3.7	42.7*	x	x	53.1
CC(=O)N1CCN(C2c3cccc4cccc(c34)C2NS(=O)(=O)c2ccccc2)CC1 (stereo not given)	15.5	-0.7	-49.4	-4.8	0.8	-45.3*
CC(=NNC(=S)N1CC2CCC(CC2)C1)c1cnccn1	x	-6.9	-46.6	x	x	-30.9
CC(C)CNC(=O)COC(=O)CNC(=O)c1cc(Cl)cc([N+](=O)[O-])c1	10.9	-1.1	-51.8	6.5	0.9	-24.3
Cc1ccc(S(=O)(=O)N(C(=O)c2ccco2)c2cc3sc(=O)oc3c3ccccc23)cc1	47.5	-7.6	36.9*	1.1	0.5	-5.0
Cc1ccc(C)c(-n2c3nc(=O)[nH]c(=O)c-3cc3cc([N+](=O)[O-])ccc32)c1	67.4*	25.6	47.4*	7.4	0.3	39.2
CCc1ccc2c(c1)C(NC(C)=O)C(=O)N2CCN1CCOCC1 (stereo not given)	x	5.6	80.1*	0.9	x	57.2
CCOC(=O)/C(=C\c1ccc(C)cc1)NC(=O)c1ccccc1	5.0	-1.8	-2.9	-1.5	0.9	x
Cc1ccccc1N=C1NN=C(c2ccccc2F)CS1	11.4	10.3	-46.8	3.7	0.9	-40.3*
COc1ccc(C(=O)/C=C/c2ccsc2)cc1CSCC(=O)O	x	6.2	35.7*	0.9	x	-10.2
CC(C)(C)CC(=O)Nc1nnc(SCC(=O)N2CCCCC2)s1	x	-3.3	-1.6	-2.9	x	x
CC(C)c1ccc(-c2nc(N3CCCCC3)[nH]c(=O)c2C#N)cc1	13.2	-1.0	-2.5	-0.1	0.9	x
COC(=O)c1ccc(CCc2cc(O)c(Br)cc2O)cc1	x	-3.3	69.1*	x	x	54.2
Cc1cc(Oc2ccc(OCC(N)=O)nn2)nc(Cl)n1	9.5	-3.4	-8.9	1.1	0.9	x
Cn1cc(Cl)c(C(=O)N/N=C/c2ccc3c4c(cccc24)CC3)n1	x	-18.2	-4.6	5.4	x	x
O=C(O)CSc1nnnn1-c1ccccc1	10.6	4.7	-3.9	-6.3	0.9	x
COC(=O)Cn1c2ccc(F)cc2c2nc(C)sc21	13.2	1.1	-92.0	0.3	0.9	-90.4*
Cc1nc(N2CCN(C)CC2)c2c3c(sc2n1)CCCC3	x	1.1	-2.8	5.9	x	x
O=C(O)CSc1cc(NS(=O)(=O)c2ccc(Br)cc2)c2ccccc2c1O	x	8.4	58.6*	-4.5	x	36.8
O=C(COc1ccc(Cl)cc1)OCC(=O)N1CCOCC1	x	-5.4	2.3	x	x	x
